“And” between values parts separate entries of the source, which are not always exact repeats. Equal entries are not always repeated.
Test system: Rattus norvegicus
Assay: Hypolipidemic activity was measured as reduction in rat serum cholesterol after oral administration in male Wistar rats at 100 mg/(kg day)
Assay type: functional
Conditions: not given
Summary of the method: (§1)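 Cholesterol-fed rats given the test compound orally by gavage on the last 3 days, with controls receiving vehicle (0.5% tragacanth mucilage). After overnight starvation, rats were killed under CO2 3 h after the last dose and bled by cardiac puncture. Serum cholesterol and triglyceride were measured by autoanalyzer and expressed as percentage reduction from control levels, with Student's t test.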
`Cc1cnsc1C(c1ccc(C(C)C)cc1)N1CCN(C)CC1` (configuration not stated) gave a Reduction of 68%. For `Cc1noc(C)c1C(c1ccc(C(C)C)cc1)N1CCN(C)CC1` (configuration not stated), the Reduction was 87%. For `Cc1cnsc1C(c1ccc(C(C)C)cc1)N1CCNCC1` (configuration not stated), the Reduction was 86%. With `CCc1ccc(C(c2ccns2)N2CCN(C)CC2)cc1` (configuration not stated) the Reduction was 74% and 58%. With `CC(C)c1ccc(C(c2ccns2)N2CCNCC2)cc1` (configuration not stated) the Reduction was 84%. In the case of `Cc1cnsc1C(c1ccc(C(C)C)cc1)N1CCN(CCO)CC1` (configuration not stated), the Reduction was 87%. With `Cc1ccccc1C(c1c(C)noc1C)N1CCN(C)CC1` (configuration not stated) the Reduction was 80%. For `Cc1cnsc1C(c1ccc(C(C)C)cc1)N1CCN(CC(C)O)CC1` (configuration not stated), the Reduction was 64%.

Test system: Rattus norvegicus
Assay: Hypolipidemic activity was measured as reduction in rat serum triglyceride after oral administration in male Wistar rats at 30 mg / (kg day)
Assay type: functional
Conditions: not given
Summary of the method: as §1
Work on `Cc1cnsc1C(c1ccc(C(C)C)cc1)N1CCN(C)CC1` (configuration not stated) yielded a Reduction of 64%. `Cc1noc(C)c1C(c1ccc(C(C)C)cc1)N1CCN(C)CC1` (configuration not stated) showed a Reduction of 69%. Work on `Cc1cnsc1C(c1ccc(C(C)C)cc1)N1CCNCC1` (configuration not stated) yielded a Reduction of 76%. In the case of `CC(C)c1ccc(C(c2ccns2)N2CCNCC2)cc1` (configuration not stated), the Reduction was 87%. In the case of `Cc1cnsc1C(c1ccc(C(C)C)cc1)N1CCN(CCO)CC1` (configuration not stated), the Reduction was 69%. With `Cc1ccccc1C(c1c(C)noc1C)N1CCN(C)CC1` (configuration not stated) the Reduction was 21%. In the case of `Cc1cnsc1C(c1ccc(C(C)C)cc1)N1CCN(CC(C)O)CC1` (configuration not stated), the Reduction was 65%.

Test system: Rattus norvegicus
Assay: Hypolipidemic activity was measured as reduction in rat serum cholesterol after oral administration in male Wistar rats at 1 mg / (kg day)
Assay type: functional
Conditions: not given
Summary of the method: as §1
With `Cc1noc(C)c1C(c1ccc(C(C)C)cc1)N1CCN(C)CC1` (configuration not stated) the Reduction was 8%. Molecule `Cc1cnsc1C(c1ccc(C(C)C)cc1)N1CCNCC1` (configuration not stated) has a Reduction of 16%. For `CC(C)c1ccc(C(c2ccns2)N2CCNCC2)cc1` (configuration not stated), the Reduction was 37%. For `Cc1cnsc1C(c1ccc(C(C)C)cc1)N1CCN(CCO)CC1` (configuration not stated), the Reduction was 10%.

Test system: Rattus norvegicus
Assay: Hypolipidemic activity was measured as reduction in rat serum triglyceride after oral administration in male Wistar rats at 10 mg / (kg day)
Assay type: functional
Conditions: not given
Summary of the method: as §1
`Cc1cnsc1C(c1ccc(C(C)C)cc1)N1CCN(C)CC1` (configuration not stated) gave a Reduction of 42%. In the case of `Cc1noc(C)c1C(c1ccc(C(C)C)cc1)N1CCN(C)CC1` (configuration not stated), the Reduction was 35%. `Cc1cnsc1C(c1ccc(C(C)C)cc1)N1CCNCC1` (configuration not stated) gave a Reduction of 48%. `CC(C)c1ccc(C(c2ccns2)N2CCNCC2)cc1` (configuration not stated) gave a Reduction of 65%. Work on `Cc1cnsc1C(c1ccc(C(C)C)cc1)N1CCN(CCO)CC1` (configuration not stated) yielded a Reduction of 48%. In the case of `Cc1cnsc1C(c1ccc(C(C)C)cc1)N1CCN(CC(C)O)CC1` (configuration not stated), the Reduction was 22%.

Test system: Rattus norvegicus
Assay: Hypolipidemic activity was measured as reduction in rat serum triglyceride after oral administration in male Wistar rats at 200 mg / (kg day)
Assay type: functional
Conditions: not given
Summary of the method: as §1
For `Cc1ccccc1C(c1c(C)noc1C)N1CCN(C)CC1` (configuration not stated), the Reduction was 84%.

Test system: Rattus norvegicus
Assay: Hypolipidemic activity was measured as reduction in rat serum triglyceride after oral administration in male Wistar rats at 3 mg / (kg day)
Assay type: functional
Conditions: not given
Summary of the method: as §1
With `Cc1cnsc1C(c1ccc(C(C)C)cc1)N1CCN(C)CC1` (configuration not stated) the Reduction was 5%. In the case of `Cc1cnsc1C(c1ccc(C(C)C)cc1)N1CCNCC1` (configuration not stated), the Reduction was 2%. For `CC(C)c1ccc(C(c2ccns2)N2CCNCC2)cc1` (configuration not stated), the Reduction was 18%. Molecule `Cc1cnsc1C(c1ccc(C(C)C)cc1)N1CCN(CCO)CC1` (configuration not stated) has a Reduction of 8%. `Cc1cnsc1C(c1ccc(C(C)C)cc1)N1CCN(CC(C)O)CC1` (configuration not stated) gave a Reduction of 22%.

Test system: Rattus norvegicus
Assay: Minimum effective dose (MED) is the dose (mg/kg)that cause significant reduction in serum cholesterol of 30% compared to concurrent controls.
Assay type: functional
Design: unit: mg/kg
Conditions: not given
Summary of the method: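 MED was calculated from the log dose/response curve as the dose giving a statistically significant 30% fall in serum cholesterol versus concurrent controls. Measured in the 3-day oral cholesterol-fed rat screen, or in a 2-week test: groups of eight young male Wistar rats on cholesterol/cholic acid-supplemented or normal diet, dosed orally by gavage daily for 14 days, vehicle 0.5% tragacanth mucilage.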
For `Cc1cnsc1C(c1ccc(C(C)C)cc1)N1CCN(C)CC1` (configuration not stated), the MED was 3. For `Cc1noc(C)c1C(c1ccc(C(C)C)cc1)N1CCN(C)CC1` (configuration not stated), the MED was 2. With `Cc1cnsc1C(c1ccc(C(C)C)cc1)N1CCNCC1` (configuration not stated) the MED was 2. `CCc1ccc(C(c2ccns2)N2CCN(C)CC2)cc1` (configuration not stated) gave an MED of 10. `CC(C)c1ccc(C(c2ccns2)N2CCNCC2)cc1` (configuration not stated) gave an MED of 1. Work on `Cc1cnsc1C(c1ccc(C(C)C)cc1)N1CCN(CCO)CC1` (configuration not stated) yielded an MED of 3. Molecule `Cc1cnsc1C(c1ccc(C(C)C)cc1)N1CCN(CC(C)O)CC1` (configuration not stated) has an MED of 5.

Test system: Rattus norvegicus
Assay: Hypolipidemic activity was measured as reduction in rat serum cholesterol after oral administration in male Wistar rats at 3 mg / (kg day)
Assay type: functional
Conditions: not given
Summary of the method: as §1
`Cc1cnsc1C(c1ccc(C(C)C)cc1)N1CCN(C)CC1` (configuration not stated) showed a Reduction of 31%. For `Cc1noc(C)c1C(c1ccc(C(C)C)cc1)N1CCN(C)CC1` (configuration not stated), the Reduction was 41% and 30%. In the case of `Cc1cnsc1C(c1ccc(C(C)C)cc1)N1CCNCC1` (configuration not stated), the Reduction was 44%. In the case of `CC(C)c1ccc(C(c2ccns2)N2CCNCC2)cc1` (configuration not stated), the Reduction was 57%. For `Cc1cnsc1C(c1ccc(C(C)C)cc1)N1CCN(CCO)CC1` (configuration not stated), the Reduction was 30%. With `Cc1cnsc1C(c1ccc(C(C)C)cc1)N1CCN(CC(C)O)CC1` (configuration not stated) the Reduction was 8%.

Test system: Rattus norvegicus
Assay: Hypolipidemic activity was measured as reduction in rat serum triglyceride after oral administration in male Wistar rats at 100 mg / (kg day)
Assay type: functional
Conditions: not given
Summary of the method: as §1
Work on `Cc1cnsc1C(c1ccc(C(C)C)cc1)N1CCN(C)CC1` (configuration not stated) yielded a Reduction of 89%. Work on `Cc1noc(C)c1C(c1ccc(C(C)C)cc1)N1CCN(C)CC1` (configuration not stated) yielded a Reduction of 66%. `Cc1cnsc1C(c1ccc(C(C)C)cc1)N1CCNCC1` (configuration not stated) showed a Reduction of 81%. `CC(C)c1ccc(C(c2ccns2)N2CCNCC2)cc1` (configuration not stated) gave a Reduction of 90%. Molecule `Cc1cnsc1C(c1ccc(C(C)C)cc1)N1CCN(CCO)CC1` (configuration not stated) has a Reduction of 97%. With `Cc1ccccc1C(c1c(C)noc1C)N1CCN(C)CC1` (configuration not stated) the Reduction was 75%. Work on `Cc1cnsc1C(c1ccc(C(C)C)cc1)N1CCN(CC(C)O)CC1` (configuration not stated) yielded a Reduction of 81%.

Test system: Rattus norvegicus
Assay: Hypolipidemic activity was measured as reduction in rat serum cholesterol after oral administration in male Wistar rats at 10 mg / (kg day)
Assay type: functional
Conditions: not given
Summary of the method: as §1
`Cc1cnsc1C(c1ccc(C(C)C)cc1)N1CCN(C)CC1` (configuration not stated) gave a Reduction of 48%. Work on `Cc1noc(C)c1C(c1ccc(C(C)C)cc1)N1CCN(C)CC1` (configuration not stated) yielded a Reduction of 67%. Work on `Cc1cnsc1C(c1ccc(C(C)C)cc1)N1CCNCC1` (configuration not stated) yielded a Reduction of 70%. With `CC(C)c1ccc(C(c2ccns2)N2CCNCC2)cc1` (configuration not stated) the Reduction was 62%. For `Cc1cnsc1C(c1ccc(C(C)C)cc1)N1CCN(CCO)CC1` (configuration not stated), the Reduction was 69%. Work on `Cc1cnsc1C(c1ccc(C(C)C)cc1)N1CCN(CC(C)O)CC1` (configuration not stated) yielded a Reduction of 45%.

Test system: Rattus norvegicus
Assay: Hypolipidemic activity was measured as reduction in rat serum cholesterol after oral administration in male Wistar rats at 200 mg / (kg day)
Assay type: functional
Conditions: not given
Summary of the method: as §1
`Cc1ccccc1C(c1c(C)noc1C)N1CCN(C)CC1` (configuration not stated) showed a Reduction of 88%.

Test system: Rattus norvegicus
Assay: Hypolipidemic activity was measured as reduction in rat serum triglyceride after oral administration in male Wistar rats at 1 mg / (kg day)
Assay type: functional
Conditions: not given
Summary of the method: as §1
Molecule `Cc1noc(C)c1C(c1ccc(C(C)C)cc1)N1CCN(C)CC1` (configuration not stated) has a Reduction of 31%. In the case of `Cc1cnsc1C(c1ccc(C(C)C)cc1)N1CCNCC1` (configuration not stated), the Reduction was 15%. `CC(C)c1ccc(C(c2ccns2)N2CCNCC2)cc1` (configuration not stated) gave a Reduction of 24%. In the case of `Cc1cnsc1C(c1ccc(C(C)C)cc1)N1CCN(CCO)CC1` (configuration not stated), the Reduction was 3%.

Test system: Rattus norvegicus
Assay: Hypolipidemic activity was measured as reduction in rat serum cholesterol after oral administration in male Wistar rats at 100 mg / (kg day)
Assay type: functional
Conditions: not given
Summary of the method: as §1
Molecule `CCc1ccc(C(c2ccns2)N2CCN(C)CC2)cc1` (configuration not stated) has a Reduction of 32%.

Test system: not listed separately
Assay: The therapeutic safety margin (TSM) is the ratio of the minimum lethal dose (mg/kg)to the MED
Assay type: ADME, organism-based
Conditions: in vivo
Summary of the method: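 Young male Wistar rats, eight per group, on cholesterol/cholic acid-supplemented or normal diet; graded oral gavage doses daily for 14 days; vehicle controls (0.5% tragacanth mucilage). Mortalities recorded to give the minimum lethal daily dose. After overnight fasting, serum cholesterol assayed by autoanalyzer. MED is the dose giving a significant (t test) 30% cholesterol fall, from the log dose/response curve. TSM = minimum lethal dose/MED.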
In the case of `Cc1cnsc1C(c1ccc(C(C)C)cc1)N1CCN(C)CC1` (configuration not stated), the therapeutic safety margin (minimum lethal dose / MED) was 30. With `Cc1noc(C)c1C(c1ccc(C(C)C)cc1)N1CCN(C)CC1` (configuration not stated) the therapeutic safety margin (minimum lethal dose / MED) was 100. For `Cc1cnsc1C(c1ccc(C(C)C)cc1)N1CCNCC1` (configuration not stated), the therapeutic safety margin (minimum lethal dose / MED) was 10. For `CCc1ccc(C(c2ccns2)N2CCN(C)CC2)cc1` (configuration not stated), the therapeutic safety margin (minimum lethal dose / MED) was < 20. `CC(C)c1ccc(C(c2ccns2)N2CCNCC2)cc1` (configuration not stated) gave a therapeutic safety margin (minimum lethal dose / MED) of 4. `Cc1cnsc1C(c1ccc(C(C)C)cc1)N1CCN(CCO)CC1` (configuration not stated) gave a therapeutic safety margin (minimum lethal dose / MED) of 30. Work on `Cc1cnsc1C(c1ccc(C(C)C)cc1)N1CCN(CC(C)O)CC1` (configuration not stated) yielded a therapeutic safety margin (minimum lethal dose / MED) of 12.

Test system: Rattus norvegicus
Assay: Hypolipidemic activity was measured as reduction in rat serum cholesterol after oral administration in male Wistar rats at 30 mg / (kg day)
Assay type: functional
Conditions: not given
Summary of the method: as §1
For `Cc1cnsc1C(c1ccc(C(C)C)cc1)N1CCN(C)CC1` (configuration not stated), the Reduction was 69%. In the case of `Cc1noc(C)c1C(c1ccc(C(C)C)cc1)N1CCN(C)CC1` (configuration not stated), the Reduction was 80%. Work on `Cc1cnsc1C(c1ccc(C(C)C)cc1)N1CCNCC1` (configuration not stated) yielded a Reduction of 87%. `CC(C)c1ccc(C(c2ccns2)N2CCNCC2)cc1` (configuration not stated) gave a Reduction of 74%. `Cc1cnsc1C(c1ccc(C(C)C)cc1)N1CCN(CCO)CC1` (configuration not stated) showed a Reduction of 82%. Molecule `Cc1ccccc1C(c1c(C)noc1C)N1CCN(C)CC1` (configuration not stated) has a Reduction of 28%. `Cc1cnsc1C(c1ccc(C(C)C)cc1)N1CCN(CC(C)O)CC1` (configuration not stated) showed a Reduction of 50%.
